Test results as given in ChEMBL document CHEMBL2434878, “Synthesis and antimycobacterial activity of analogues of the bioactive natural products sampangine and cleistopholine” (Eur J Med Chem, 2013).

Experiments:
[1] = tested on: Mycobacterium tuberculosis; test: Antimicrobial activity against multidrug-resistant Mycobacterium tuberculosis LAM-1 at 5 uM by Bactec 460 TB method relative to control; assay type: functional; conditions: read-out: GI
How it was run: (§1)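 MDR clinical isolate LAM-1 was precultured in a BACTEC vial to growth index 300, then inoculated into a fresh vial with compound (dilutions made at 40-fold final in 7H9-10% OADC). 14CO2 release from 14C-palmitic acid was read daily.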

[2] = tested on: Mycobacterium tuberculosis; test: Antimicrobial activity against multidrug-resistant Mycobacterium tuberculosis LAM-1 at 1 uM by Bactec 460 TB method relative to control; assay type: functional; conditions: read-out: GI; how it was run: as §1

SMILES	inhibition of growth at 5 µM [1] [%]	inhibition of growth at 1 µM [2] [%]
COc1ccc(-c2cc3c4c(nccc4n2)-c2ccccc2C3=O)cc1	99	90
COc1ccc(-c2cc(O)c3c(c2)C(=O)c2ccccc2C3=O)cc1	99	90
COc1ccc(-c2cc3c(c(/C=C/N(C)C)n2)C(=O)c2ccccc2C3=O)cc1	99	90
